# Source: PubChem
# Ecoli tolC = growth inhibitors of E. coli BW25113 tolC mutant; actives 2.2% (n = 65,000); OD615; growth inhibition, % at 10 µM (by protocol);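 active means growth inhibition at or above a cutoff equal to the mean over every tested compound plus 3 SD, cut at about 60% in these data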;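 further: growth measured after 20 h incubation at 37 °C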
#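 Assay system: tolC-deleted E. coli BW25113. Medium: kanamycin-containing LB broth (50 µg/mL). Dosing: 10 µM final, single dose. Timing: bacterial growth with compound for 20 h at 37 °C. Detection: A615 absorbance measurement. Read-out basis: growth inhibition in percent.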
# EphB4 antag = blocks human EphB4 binding to ephrin-B2. P54760. EphB4 LBD / TNYL-RAW-Alexa532 peptide, fluorescence polarization. inhibition, % at 7 µM. actives 0.15% (n = 97,000). AID 720;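 active means inhibition above the screen-wide mean inhibition plus 3 SD, cut at about 15% in these data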;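 further: 0% = DMSO wells and 100% = excess unlabeled TNYL-RAW peptide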
# Target sequence (P54760 whole entry, looked up, the tested form may be a part): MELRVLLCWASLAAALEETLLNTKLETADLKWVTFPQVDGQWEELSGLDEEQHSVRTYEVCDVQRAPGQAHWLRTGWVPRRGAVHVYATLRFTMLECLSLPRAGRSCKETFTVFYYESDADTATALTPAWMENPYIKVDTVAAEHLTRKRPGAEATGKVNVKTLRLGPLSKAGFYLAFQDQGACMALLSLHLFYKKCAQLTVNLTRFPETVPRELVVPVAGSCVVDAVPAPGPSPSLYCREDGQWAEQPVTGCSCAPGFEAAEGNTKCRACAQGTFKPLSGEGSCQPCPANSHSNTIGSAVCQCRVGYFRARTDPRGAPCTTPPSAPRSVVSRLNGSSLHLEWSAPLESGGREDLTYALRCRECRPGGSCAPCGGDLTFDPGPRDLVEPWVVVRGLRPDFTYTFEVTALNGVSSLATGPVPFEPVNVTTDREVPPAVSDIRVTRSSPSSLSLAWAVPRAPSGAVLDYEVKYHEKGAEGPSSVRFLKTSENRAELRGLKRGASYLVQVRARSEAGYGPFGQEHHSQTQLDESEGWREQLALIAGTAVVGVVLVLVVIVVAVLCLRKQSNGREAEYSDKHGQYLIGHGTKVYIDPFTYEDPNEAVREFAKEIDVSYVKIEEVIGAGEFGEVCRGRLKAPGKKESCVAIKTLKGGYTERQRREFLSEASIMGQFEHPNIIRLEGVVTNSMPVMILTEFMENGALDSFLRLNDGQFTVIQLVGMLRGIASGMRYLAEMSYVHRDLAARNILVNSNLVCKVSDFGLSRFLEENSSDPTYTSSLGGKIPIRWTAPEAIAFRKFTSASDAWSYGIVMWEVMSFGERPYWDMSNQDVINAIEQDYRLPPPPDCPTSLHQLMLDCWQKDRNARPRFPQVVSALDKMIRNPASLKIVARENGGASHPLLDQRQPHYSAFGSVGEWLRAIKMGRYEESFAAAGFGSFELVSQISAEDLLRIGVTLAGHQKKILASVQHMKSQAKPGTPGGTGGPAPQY
# PostGolgi yeast = growth inhibition of a yeast mutant, post-Golgi transport screen; post-Golgi transport phenotypic cell assay; inhibition, % at 10 µM; actives 0.9% (n = 98,000); AID 739;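 further: yeast cells grown in 1536-well plates; yeast grown about 18 h at 30C before absorbance read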
# PostGolgi ctrl = growth of the yeast control strain, post-Golgi counter-screen; efflux-deficient yeast background strain, growth absorbance A615, 16 h; inhibition, % at 10 µM; actives 5% (n = 98,000); AID 738
# Ecoli WT expand = growth inhibitors of E. coli BW25113 wild type. growth inhibition, % at 100 µM. AID 710. actives 0.15% (n = 98,000). OD600 absorbance;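 active means growth inhibition above about 50% at one test dose, limit read from the data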;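 further: growth measured after 20 h incubation at 37 °C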
# Active calls of the source: *; nt = not tested or not shown. Compounds with a hit are over-represented: about 6% of the library has one in this group of screens. Unless noted, no stated cut-off is given here; in the data, active means inhibition above about 30%; inactive means the rest.
SMILES,Ecoli tolC,EphB4 antag,PostGolgi yeast,PostGolgi ctrl,Ecoli WT expand
CCOCCCn1c(=N)c(C(=O)Nc2cc(C)on2)cc2c(=O)n3ccccc3nc21,-12.9,0.5,nt,nt,nt
CCCCOc1ccc(-c2ncc(C(=O)O)c(C)n2)cc1,28.4,-1.7,43.8*,3.6,-5.0
O=C(CCCCCN1C(=O)c2ccccc2C1=O)Nc1ccc(F)cc1,nt,1.4,nt,nt,nt
CCc1ccc(NC(=O)c2cccnc2)cc1,-4.8,2.1,3.3,5.1,4.0
Clc1ccc(COc2ccccn2)cc1Cl,nt,2.7,2.4,-5.4,8.0
CCCCC(=O)NC1(C(F)(F)F)C(=O)N(CC(C)C)C2=C1C(=O)CC(C)(C)C2 (centres undefined),nt,-5.8,-4.4,31.0*,4.0
Cc1cc(C)c(S(=O)(=O)NCc2cn3c(C)csc3n2)cc1C,-8.4,19.4*,-4.8,-1.6,1.0
CCCc1nc(SCC(=O)N2CCc3ccccc32)c2c(=O)n(C)c(=O)n(C)c2n1,1.2,nt,nt,nt,nt
CN(c1ccccc1)C(c1ccc(F)cc1)c1nnnn1CC1CCCO1 (centres undefined),-1.1,-5.6,4.2,22.2,-1.0
CCOC(=O)C1=C(C)Nc2nc(SCC)nn2C1c1ccc(OC)cc1 (centres undefined),nt,7.6,-1.2,0.1,-5.0
CCOC(=O)c1cnn(-c2nc(SC)nc3sc4c(c23)CCCC4)c1N,nt,5.5,8.0,76.3*,-31.0
CC(C)C(NS(=O)(=O)c1cccc2nsnc12)C(=O)Nc1nc2ccc(Cl)cc2s1 (centres undefined),nt,-8.8,-0.8,46.9*,1.0
CC(=O)Nc1sc(NC(=O)c2ccc(C)cc2)nc1-c1cccs1,nt,-3.8,nt,nt,nt
Cc1oc(-c2nc3ccccc3n2C)cc1C(=O)c1ccccc1,8.9,1.1,4.8,34.0*,-18.0
COc1cccc(NC(=O)c2ccccc2-c2nc(-c3ccc(Cl)cc3)no2)c1,35.9,3.3,-7.4,35.4*,-5.0
O=S(=O)(NCC(c1cccnc1)N1CCN(c2ccc(F)cc2)CC1)c1ccc(F)cc1 (centres undefined),0.3,0.5,89.7*,73.1*,3.0
CSc1cccc(-n2c(C)cc(C(N)=O)c2C)c1,6.1,15.5*,7.1,10.2,4.0
CC1SCCN1S(=O)(=O)c1ccc2ccccc2c1 (centres undefined),nt,-6.5,nt,nt,nt
CC(=O)Nc1ccc(S(=O)(=O)N2CCN(c3cc(C)ccc3C)CC2)cc1,31.4,nt,5.8,58.4*,-1.0
COc1ccc(-c2cc(C(F)(F)F)nc(NCc3ccco3)n2)cc1OC,3.3,-3.4,0.2,1.1,1.0
COc1ccc(OC)c(C2=NOC(C(=O)Nc3cc(C)nn3-c3ccccc3)C2)c1 (centres undefined),-11.7,nt,-3.4,41.5*,1.0
O=C(Cn1c(NCCO)nc2ccccc21)c1ccco1,0.3,1.5,-5.2,14.6,6.0
Cc1cc(C(=O)Nc2ccccc2C(F)(F)F)no1,-21.4,2.5,9.5,1.9,4.0
CCCC(=O)NCCCc1nc2ccccc2n1CCC,-6.6,7.4,9.0,40.3*,11.0
O=C(Nc1nc(-c2cccs2)c(-c2ccccc2)s1)c1ccco1,15.6,-3.3,36.0*,32.0*,-16.0
SMILES,Ecoli tolC,EphB4 antag,PostGolgi yeast,PostGolgi ctrl,Ecoli WT expand
CN(C)/C=C(/C#N)C(=O)c1cccc(Oc2ccc(C(C)(C)C)cc2)c1,nt,-0.7,2.7,50.4*,-6.0
Cc1ccc(CSc2nnc(-c3ccncc3)n2CC2CCCO2)cc1 (centres undefined),nt,2.0,14.1,10.7,7.0
CCNC(=O)CCCOc1ccc(Cl)cc1Cl,-3.6,-2.1,-2.0,35.9*,-1.0
O=C(COC(=O)c1ccncc1)Nc1cc(Cl)c(Cl)cc1Cl,nt,1.5,-2.9,2.3,4.0
CCOC(=O)c1c(-c2cccs2)csc1NC(=O)CN1CC(C)OC(C)C1 (centres undefined),68.2*,0.8,-2.8,43.5*,-15.0
CC(C)(C)c1ccc(/C([O-])=C(/C(=S)NCc2ccco2)[n+]2ccccc2)cc1,nt,-1.2,-6.0,-2.7,1.0
CC(=O)Nc1ccc(NC(=O)CN(c2ccc(F)cc2)S(=O)(=O)c2ccc3c(c2)OCCO3)cc1,nt,5.0,3.5,10.3,-6.0
COc1ccccc1OCc1nnc(SCC(=O)c2cc(Cl)ccc2OC)o1,22.6,-1.9,9.8,32.0*,-7.0
COc1ccc(NC(=O)CSc2nc3ncccc3[nH]2)cc1OC,nt,0.4,2.3,0.4,8.0
COc1ccc(NC(=O)c2cccnc2)c(OC)c1,-12.7,-5.8,15.3,-2.5,4.0
Cc1noc(C)c1C(=O)Nc1ccc(F)cc1F,nt,-2.7,6.1,5.8,7.0
O=C(Nc1cccc(Cl)c1)N(CCN1CCOCC1)Cc1cccc(Cl)c1,100.0*,-4.7,2.7,16.0,16.0
O=C(C1c2ccccc2Oc2ccccc21)N1CCN(c2ccc(Cl)cc2)CC1,nt,5.0,-10.5,37.4*,-24.0
O=C(COC(=O)c1ccc(Br)o1)Nc1cccc(S(=O)(=O)N2CCCCCC2)c1,nt,0.8,0.5,4.9,-16.0
CCOC(=O)C1=C(C)Nc2nc(=S)[nH]n2C1c1ccc(Cl)cc1 (centres undefined),nt,-2.1,4.2,30.9*,4.0
CN(C)c1nc(SCc2ccc(Cl)cc2)nc2c1CCCC2,nt,1.7,11.9,36.9*,0.0
COc1ccc(CN2CCN(c3ncccn3)CC2)c(OC)c1,-3.3,nt,-3.9,41.8*,0.0
C=CCn1c(SCC(=O)Nc2ccc3c(c2)CCC3)nnc1-c1cccs1,76.6*,nt,-4.6,10.8,2.0
CCN(CC)Cc1c(CC(C)C)oc(C)c1C(=O)O,nt,-7.1,-3.0,1.2,-2.0
CCOC(=O)N1CCC(NC2CCCCCCC2)CC1,-7.4,4.0,-2.0,-1.0,5.0
CSCCC(NC(=O)c1ccccc1)C(=O)NCc1ccco1 (centres undefined),-8.1,-2.0,-7.4,37.7*,0.0
CCc1ccc(NC(=O)N(C2CCCCC2)C(C)c2cccnc2)cc1 (centres undefined),nt,2.8,106.5*,95.2*,-6.0
CSC1=Nc2sc3c(c2C2=NCCN12)CC(C)(C)OC3,5.6,nt,nt,nt,nt
COc1cc(SC)ccc1C(=O)Nc1ccon1,-3.3,-5.8,-4.6,31.5*,-3.0
O=C(Nc1ccc(Cl)c(Cl)c1)OCc1cccnc1,91.9*,-2.9,-8.5,4.6,21.0
CCC(C)Sc1nc2ccccc2n1CC(=O)O (centres undefined),nt,0.6,-3.7,8.2,6.0
CCCCc1nc(NCCNC(=O)c2ccccc2)c(C#N)c2c1CSC(C)(C)C2,nt,-6.4,15.4,98.5*,-3.0
Cc1cccc(NC(=O)c2ccc(NS(=O)(=O)c3c(C)noc3C)cc2)c1,44.5,-0.3,20.3,-2.2,-1.0
O=C(CSc1nnnn1-c1ccc(Cl)cc1)N1CCc2ccccc2C1,1.3,-12.7,19.5,38.5*,-16.0
